Source: publication PMC7211327 (International Journal of Nanomedicine, 2020)
In brackets after ≈: the same amount, converted by molar mass.

Experiments:
Type in all cases: cell-based
[1] = tested on: Pseudomonas aeruginosa (ATCC 27853); assay: Agar plate diffusion, inhibition zone; conditions: ATCC27853, 24 h, read-out: Mean Diameter of Inhibition Zone (IZ)
[2] = tested on: Pseudomonas aeruginosa (ATCC 27853); assay: Paper disk diffusion MIC; conditions: ATCC27853, 24 h, read-out: Minimal Inhibitory Concentration (MIC)
In short: (§1)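 Paper disk diffusion MIC. Paper disks (12.7 mm) were loaded with test compound at different concentrations, dried and placed on nutrient agar inoculated with the test organism. Growth inhibition was examined after 24 hrs at 37°C. Each test was done three times, and values are the mean ± standard error.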

[3] = tested on: Bacillus subtilis (ATCC 6633); assay: Paper disk diffusion MIC; conditions: ATCC6633, 24 h, read-out: Minimal Inhibitory Concentration (MIC)
In short: as §1

MRSA [4] = assay: Paper disk diffusion MIC; conditions: Staphylococcus aureus, 24 h, read-out: Minimal Inhibitory Concentration (MIC)
In short: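 Bacteria were grown on nutrient agar. Dried 12.7 mm paper disks loaded with a range of test compound concentrations were placed on inoculated agar plates. Growth inhibition was scored after 24 h at 37°C, and each test was replicated three times.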

[5] = tested on: Bacillus subtilis (ATCC 6633); assay: Agar plate diffusion, inhibition zone; conditions: ATCC6633, 24 h, read-out: Mean Diameter of Inhibition Zone (IZ)
[6] = tested on: Escherichia coli (ATCC 25922); assay: Agar plate diffusion, inhibition zone; conditions: ATCC25922, 24 h, read-out: Mean Diameter of Inhibition Zone (IZ)
[7] = tested on: Escherichia coli (ATCC 25922); assay: Paper disk diffusion MIC; conditions: ATCC25922, 24 h, read-out: Minimal Inhibitory Concentration (MIC)
In short: as §1

[8] = tested on: Staphylococcus aureus (ATCC 29213); assay: Paper disk diffusion MIC; conditions: ATCC29213, 24 h, read-out: Minimal Inhibitory Concentration (MIC)
In short: as §1

[9] = tested on: Staphylococcus aureus (ATCC 29213); assay: Agar plate diffusion, inhibition zone; conditions: ATCC29213, 24 h, read-out: Mean Diameter of Inhibition Zone (IZ)
MRSA [10] = assay: Agar plate diffusion, inhibition zone; conditions: Staphylococcus aureus, 24 h, read-out: Mean Diameter of Inhibition Zone (IZ)

| Compound | zone of inhibition at 500 µg/mL [1] | MIC [2] | MIC [3] | MIC (MRSA [4]) | zone of inhibition at 500 µg/mL [5] | zone of inhibition at 500 µg/mL [6] | MIC [7] | MIC [8] | zone of inhibition at 500 µg/mL [9] | zone of inhibition at 500 µg/mL (MRSA [10]) |
| --- | --- | --- | --- | --- | --- | --- | --- | --- | --- | --- |
| O=C(O)c1cn(C2CC2)c2cc(N3CCNCC3)c(F)cc2c1=O [Ciprofloxacin, reference compound] | 24 ± 0.47 mm | 3.13 µg/mL (≈ 9.45 µM) | 0.8 µg/mL (≈ 2.41 µM) | 1.25 µg/mL (≈ 3.77 µM) | 29 ± 0.15 mm | 27 ± 0.98 mm | 1.57 µg/mL (≈ 4.74 µM) | 0.78 µg/mL (≈ 2.35 µM) | 27 ± 0.23 mm | 22 ± 0.5 mm |
| NS(=O)(=O)c1ccc(-n2c(SCC(=O)Nc3ccccc3)nc3ccccc3c2=O)cc1 [Compound 5, 2-((4-Oxo-3-(4-sulfamoylphenyl)-3,4-dihydroquinazolin-2-yl)thio)-N-phenylacetamide] | 15 ± 0.21 mm | 20 µg/mL (≈ 42.9 µM) | 2.5 µg/mL (≈ 5.36 µM) | 10 µg/mL (≈ 21.4 µM) | 25 ± 0.07 mm | 14 ± 0.23 mm | 10 µg/mL (≈ 21.4 µM) | 1.56 µg/mL (≈ 3.34 µM) | 22 ± 0.31 mm | 20 ± 0.18 mm |
| Cc1ccccc1NC(=O)CSc1nc2ccccc2c(=O)n1-c1ccc(S(N)(=O)=O)cc1 [Compound 6, 2-((4-Oxo-3-(4-sulfamoylphenyl)-3,4-dihydroquinazolin-2-yl)thio)-N-2-tolylacetamide] | 17 ± 0.13 mm | 7.5 µg/mL (≈ 15.6 µM) | 15.6 µg/mL (≈ 32.5 µM) | – | 16 ± 0.1 mm | 15 ± 0.31 mm | 5 µg/mL (≈ 10.4 µM) | 31.2 µg/mL (≈ 65 µM) | 14 ± 0.03 mm | – |
| Cc1cccc(NC(=O)CSc2nc3ccccc3c(=O)n2-c2ccc(S(N)(=O)=O)cc2)c1 [Compound 7, 2-((4-Oxo-3-(4-sulfamoylphenyl)-3,4-dihydroquinazolin-2-yl)thio)-N-3-tolylacetamide] | 14 ± 0.03 mm | 15.6 µg/mL (≈ 32.5 µM) | 1.25 µg/mL (≈ 2.6 µM) | 7.81 µg/mL (≈ 16.3 µM) | 20 ± 0.21 mm | 12 ± 0.15 mm | 20 µg/mL (≈ 41.6 µM) | 2.5 µg/mL (≈ 5.2 µM) | 15 ± 0.07 mm | 10 ± 0.02 mm |
| Cc1ccc(NC(=O)CSc2nc3ccccc3c(=O)n2-c2ccc(S(N)(=O)=O)cc2)cc1 [Compound 8, 2-((4-Oxo-3-(4-sulfamoylphenyl)-3,4-dihydroquinazolin-2-yl)thio)-N-4-tolylacetamide] | – | – | 6.31 µg/mL (≈ 13.1 µM) | 20 µg/mL (≈ 41.6 µM) | 26 ± 0.16 mm | – | – | 12.5 µg/mL (≈ 26 µM) | 23 ± 0.09 mm | 19 ± 0.01 mm |
| CN(C)[C@@H]1C(O)=C(C(N)=O)C(=O)[C@@]2(O)C(O)=C3C(=O)c4c(O)cccc4[C@@](C)(O)[C@H]3C[C@@H]12 [Tetracycline, reference compound] | 20 ± 0.1 mm | 62.5 µg/mL (≈ 141 µM) | 31.2 µg/mL (≈ 70.3 µM) | – | 25 ± 0.01 mm | 23 ± 0.31 mm | 15.6 µg/mL (≈ 35.2 µM) | 62.5 µg/mL (≈ 141 µM) | 25 ± 0.04 mm | – |
| CN[C@H](CC(C)C)C(=O)N[C@H]1C(=O)N[C@@H](CC(N)=O)C(=O)N[C@H]2C(=O)N[C@H]3C(=O)N[C@H](C(=O)N[C@H](C(=O)O)c4cc(O)cc(O)c4-c4cc3ccc4O)[C@H](O)c3ccc(c(Cl)c3)Oc3cc2cc(c3O[C@@H]2O[C@H](CO)[C@@H](O)[C@H](O)[C@H]2O[C@H]2C[C@](C)(N)[C@H](O)[C@H](C)O2)Oc2ccc(cc2Cl)[C@H]1O [Vancomycin, reference compound] | 22 ± 0.85 mm | 2.5 µg/mL (≈ 1.73 µM) | 1.95 µg/mL (≈ 1.35 µM) | 3.9 µg/mL (≈ 2.69 µM) | 21 ± 0.4 mm | 24 ± 0.2 mm | 1.38 µg/mL (≈ 0.952 µM) | 1.57 µg/mL (≈ 1.08 µM) | 17 ± 0.11 mm | 14 ± 0.65 mm |
